Activity calls are given as the source filed them. No cut-off for these calls is given here.
Key:
[1] = test system: Human immunodeficiency virus 1; test: Antiviral activity against HIV-1 Bal infected in human cervical tissue explants assessed as inhibition of dissemination of virus via migratory cells after 2 hrs; type: functional, organism-based
Summary of the method: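 Explants were pretreated with drug for 1 h, then exposed to HIV-1BaL for 2 h with drug present and washed. Cells that migrated out overnight were washed and cocultured with PM-1 cells (4 x 10^4/well) for about 10 days. Transfer was read as p24 by ELISA in coculture supernatant (detection limit 300 pg/ml). Two donors, triplicate.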

[2] = test system: Human immunodeficiency virus 1; test: Antiviral activity against HIV-1 RF infected in human PM1 cells after 7 days by RT assay; type: functional, organism-based; conditions: Human immunodeficiency virus 1, RF, PM1, 168 h
Summary of the method: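 PM-1 cells (4 x 10^4/well) were infected with HIV-1BaL or HIV-1RF (200 TCID50/ml) and cultured 7 days with drug. Replication was measured as reverse transcriptase in supernatant versus untreated wells. IC50 was obtained by nonlinear regression.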

[3] = Selectivity index, ratio of CC50 for human TZM-bl cells to IC50 for HIV-1 Bal; type: functional
Summary of the method: (§1)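 Selectivity index is CC50/IC50, using values determined in the same time period. CC50 was measured by MTT for TZM-bl and PM-1 cells and by trypan blue exclusion after 14 days for macrophages. Both were fitted by nonlinear regression.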

[4] = Selectivity index, ratio of CC50 for human PM1 cells to IC50 for HIV-1 Bal; type: functional; summary of the method: as §1
[5] = Selectivity index, ratio of CC50 for human PM1 cells to IC50 for HIV-1 RF; type: functional; summary of the method: as §1
[6] = test system: Human immunodeficiency virus 1; test: Antiviral activity against HIV-1 Bal infected in human TZM-bl cells after 24 hrs by luciferase reporter gene assay in presence of 12.5% whole semen; type: functional, organism-based; conditions: Human immunodeficiency virus 1, Bal
Summary of the method: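 HIV-1 BaL (200 TCID50/ml) pretreated with whole semen (12.5% final), then added to overnight-cultured TZM-bl cells (5 x 10^4/well) pretreated 1 h with drug. After 24 h, cells lysed and luciferase read. IC50 versus drug-free control by nonlinear regression; effect of semen tested by ANOVA with Bonferroni and t tests.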

[7] = test system: Human immunodeficiency virus 1; test: Antiviral activity against HIV-1 Bal infected in human TZM-bl cells after 24 hrs by luciferase reporter gene assay in presence of 12.5% cervical mucus; type: functional, organism-based; conditions: Human immunodeficiency virus 1, Bal
Summary of the method: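 TZM-bl cells (5 x 10^4/well), cultured overnight, pretreated first with cervical mucus simulant (12.5% final) and then drug (1 h), then infected with HIV-1 BaL (200 TCID50/ml). After 24 h, cells lysed and luciferase read. IC50 versus drug-free control by nonlinear regression; effect of mucus tested by ANOVA with Bonferroni and t tests.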

[8] = test system: Human immunodeficiency virus 1; test: Antiviral activity against HIV-1 subtype CRF02_AG V022808 infected in human MT4 cells assessed as inhibition of viral replication relative to HIV-1 3B; type: functional
Summary of the method: (§2)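 MT-4 cells (3 x 10^4/well) infected with site-directed mutants or recombinant clinical isolates (200 TCID50/well) with drug, cultured 3 to 5 days. Viability read by MTT colorimetric antivirogram assay. IC50 by nonlinear regression; fold change = IC50 for the test isolate / IC50 for wild-type HIV-1 IIIB tested in parallel (mean or median).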

[9] = test system: Human immunodeficiency virus 1; test: Antiviral activity against HIV-1 subtype CRF02_AG V022826 infected in human MT4 cells assessed as inhibition of viral replication relative to HIV-1 3B; type: functional; summary of the method: as §2
[10] = test system: Human immunodeficiency virus 1; test: Antiviral activity against HIV-1 subtype CRF02_AG V022830 infected in human MT4 cells assessed as inhibition of viral replication relative to HIV-1 3B; type: functional; summary of the method: as §2
[11] = test system: Human immunodeficiency virus 1; test: Antiviral activity against HIV-1 subtype CRF01_AE V029525 infected in human MT4 cells assessed as inhibition of viral replication relative to HIV-1 3B; type: functional
Summary of the method: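 Recombinant clinical HIV-1 isolates (200 TCID50/well) were tested in MT-4 cells (3 x 10^4/well) over 3–5 days, with an MTT viability read-out. IC50 was fitted by nonlinear regression. Fold change is the isolate IC50 divided by the HIV-1IIIB IC50, tested in parallel.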

[12] = test system: Human immunodeficiency virus 1; test: Antiviral activity against HIV-1 subtype B V022810 harboring NNRTI A98S andK101R mutant infected in human MT4 cells assessed as inhibition of viral replication relative to HIV-1 3B; type: functional; summary of the method: as §2
[13] = test system: Human immunodeficiency virus 1; test: Antiviral activity against HIV-1 subtype C V022831 infected in human MT4 cells assessed as inhibition of viral replication relative to HIV-1 3B; type: functional; summary of the method: as §2
[14] = test system: Human immunodeficiency virus 1; test: Antiviral activity against HIV-1 subtype D V022832 infected in human MT4 cells assessed as inhibition of viral replication relative to HIV-1 3B; type: functional; summary of the method: as §2
[15] = test system: Human immunodeficiency virus 1; test: Antiviral activity against HIV-1 SM002 harboring NNTRI 181C mutant infected in human MT4 cells assessed as inhibition of viral replication relative to HIV-1 3B; type: functional; summary of the method: as §2
[16] = test system: Human immunodeficiency virus 1; test: Antiviral activity against HIV-1 Bal infected in human cervical tissue explants assessed as inhibition of dissemination of virus via migratory cells after 2 hrs in presence of 12.5% cervical mucus; type: functional, organism-based
Summary of the method: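 Cervical explants were exposed to HIV-1BaL plus drug for 2 h in cervical mucus simulant or whole semen (final 12.5%), then washed. Migratory cells were cocultured with PM-1 indicator cells and infection read as p24 in coculture supernatant.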

[17] = test system: Human immunodeficiency virus 1; test: Antiviral activity against HIV-1 Bal infected in 2 hrs 100 nM compound pretreated human ectocervical explant tissue assessed as prolonged inhibition of viral infection post compound removal; type: functional
Summary of the method: (§3)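 Ectocervical explants were exposed to drug (0.01–10 µM) for 2 or 24 h at 37°C and washed. They received HIV-1BaL (2 h) on day 0, 2, 4 or 6 after drug removal, with no drug present. Read-outs at 10 days post-exposure: explant p24 ELISA, tissue proviral DNA by qPCR, and p24 in migratory cell–PM-1 cocultures. Three donors (2 h) or two donors (24 h), triplicate.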

[18] = test system: Human immunodeficiency virus 1; test: Antiviral activity against HIV-1 Bal infected in 2 hrs 10000 nM compound pretreated human ectocervical explant tissue assessed as prolonged inhibition of viral infection post compound removal measured after 4 days post compound removal; type: functional; summary of the method: as §3
[19] = test system: Human immunodeficiency virus 1; test: Antiviral activity against HIV-1 Bal infected in 24 hrs 10 nM compound pretreated human ectocervical explant tissue assessed as prolonged inhibition of viral infection post compound removal; type: functional; summary of the method: as §3
[20] = test system: Human immunodeficiency virus 1; test: Antiviral activity against HIV-1 Bal infected in 24 hrs 100 to 1000 nM compound pretreated human ectocervical explant tissue assessed as prolonged inhibition of viral infection post compound removal measured after 2 days post compound removal; type: functional; summary of the method: as §3
[21] = test system: Human immunodeficiency virus 1; test: Antiviral activity against HIV-1 Bal infected in 24 hrs 100 to 1000 nM compound pretreated human ectocervical explant tissue assessed as prolonged inhibition of viral infection post compound removal measured after 4 days post compound removal; type: functional; summary of the method: as §3
[22] = test system: Human immunodeficiency virus 1; test: Antiviral activity against HIV-1 SF162 infected in hu-SCID mouse assessed as protection from viral infection at 225 uM; type: functional; conditions: Human immunodeficiency virus 1, SF162 ISOLATE
[23] = test system: Human immunodeficiency virus 1; test: Antiviral activity against HIV-1 SF162 infected in hu-SCID mouse assessed as protection from viral infection at 22.5 uM; type: functional; conditions: Human immunodeficiency virus 1, SF162 ISOLATE

For `Cc1cc(C)c(Nc2ccnc(Nc3ccc(C#N)cc3)n2)c(C)c1` [DAPIVIRINE], the inhibition [1] was “Active”, the IC50 [2] was 2.4 nM and the “Selectivity Index” value [3] was 9273. For the same compound, the “Selectivity Index” value [4] was 1833, the “Selectivity Index” value [5] was 4583 and the IC50 [6] was 1.75 nM. The IC90 [6] was 16.7 nM, the IC50 [7] was 8.32 nM and the IC90 [7] was 41.6 nM. The “Ratio IC50” value [8] was 1, the “Ratio IC50” value [9] was 1 and the “Ratio IC50” value [10] was 1.6. For the same compound, the “Ratio IC50” value [11] was 2.6, the “Ratio IC50” value [12] was 1.6 and the “Ratio IC50” value [13] was 0.8. The “Ratio IC50” value [14] was 0.7, the “Ratio IC50” value [15] was 8 and the inhibition [16] was “Active”. For the same compound, the “inhibition (INH)” value [17] was 90%, the “inhibition (INH)” value [18] was 90% and the “inhibition (INH)” value [19] was 90%. The “inhibition (INH)” value [20] was 90%, the “inhibition (INH)” value [21] was 90% and the inhibition in vivo at 225 µM [22] was 85.7%. For the same compound, the inhibition in vivo at 22.5 µM [23] was 78.6%.
